Measurements from ChEMBL document CHEMBL1122519, “Bispyridinamines: a new class of topical antimicrobial agents as inhibitors of dental plaque” (1984).

Assays:
Pseudomonas aeruginosa [1] = assay: Compound is evaluated for the antimicrobial minimum inhibitory concentration against Pseudomonas aeruginosa MGH-1; type: functional
Streptococcus mutans [2] = assay: Compound is evaluated for minimum plaque inhibitory concentration using a standard test organism, Streptococcus mutans OMZ-61; type: functional
In short: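 S. mutans OMZ-61 in pH 7.0 beef extract–trypticase medium with 0.5% sucrose. Sterile ceramic hydroxylapatite plates got two 1-min soaks in 0.1–0.001% compound, each followed by 1-min air-drying, then a 5-min water rinse. Plates were put in inoculated medium at 37 °C anaerobically for 24 h. The cycle was repeated for a second 24 h. Plaque was stained with 1% FD&C Red No. 3. Value is the lowest concentration completely preventing plaque.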

Klebsiella pneumoniae = assay: Minimum inhibitory concentration against Klebsiella pneumonia 39645; type: functional
In short: (§1)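 Serial twofold tube dilution in tryptose phosphate broth. Each compound was prepared as a 1000 μg/mL aqueous stock and diluted in double-strength broth, then 2×10^5 cells were added. Tubes were incubated aerobically at 37 °C for 24 h. The MIC was taken as the lowest concentration with no visible growth.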

Proteus mirabilis [3] = assay: Compound is evaluated for the antimicrobial minimum inhibitory concentration against Proteus mirabilis MGH-1; type: functional; in short: as §1
Staphylococcus aureus [4] = assay: Compound is evaluated for the antimicrobial minimum inhibitory concentration against Staphylococcus aureus (Smith); type: functional; in short: as §1
Escherichia coli [5] = assay: Minimum inhibitory concentration against Escherichia coli (Vogel); type: functional; in short: as §1
Streptococcus mutans [6] = assay: Compound is evaluated for the effect of saliva upon the antiplaque activity at 0% of saliva and at 0.1 percentage of compound; - = No staining; type: functional, organism-based
In short: (§2)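 Hydroxylapatite plates were treated twice daily with 1-min exposures to aqueous compound (0.001–0.1%), air-dried and rinsed. They were then incubated anaerobically at 37 °C with S. mutans in sucrose medium for 48 h. The medium held 0, 5 or 50% pooled, centrifuged, filter-sterilised human saliva. Plaque and plate staining were scored visually after FD&C Red No. 3 dye. Staining was scored on plates run without organism.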

Streptococcus mutans [7] = assay: Compound is evaluated for the effect of saliva upon the antiplaque activity at 0% of saliva and at 0.01 percentage of compound; + = Slight staining; type: functional, organism-based; in short: as §2
Streptococcus mutans [8] = assay: Compound is evaluated for the effect of saliva upon the antiplaque activity at 5% of saliva and at 0.01 percentage of compound; - = No staining; type: functional, organism-based; in short: as §2
Streptococcus mutans [9] = assay: Compound is evaluated for the effect of saliva upon the antiplaque activity at 5% of saliva and at 0.01 percentage of compound; + = Slight plaque accumulation; type: functional, organism-based; in short: as §2
Streptococcus mutans [10] = assay: Compound is evaluated for the effect of saliva upon the antiplaque activity at 50% of saliva and at 0.1 percentage of compound; - = No staining; type: functional, organism-based; in short: as §2
Streptococcus mutans [11] = assay: Compound is evaluated for the effect of saliva upon the antiplaque activity at 50% of saliva and at 0.01 percentage of compound; + = Slight plaque accumulation; type: functional, organism-based; in short: as §2
Streptococcus mutans [12] = assay: Compound is evaluated for the effect of saliva upon the antiplaque activity at 0% of saliva and at 0.001 percentage of compound; - = No plaque accumulation; type: functional, organism-based; in short: as §2
Streptococcus mutans [13] = assay: Compound is evaluated for the effect of saliva upon the antiplaque activity at 0% of saliva and at 0.005 percentage of compound; - = No plaque accumulation; type: functional, organism-based; in short: as §2
Streptococcus mutans [14] = assay: Compound is evaluated for the effect of saliva upon the antiplaque activity at 50% of saliva and at 0.1 percentage of compound; + = Slight plaque accumulation; type: functional, organism-based; in short: as §2
Streptococcus mutans [15] = assay: Compound is evaluated for the effect of saliva upon the antiplaque activity at 50% of saliva and at 0.005 percentage of compound; - = No staining; type: functional, organism-based; in short: as §2
Streptococcus mutans [16] = assay: Compound is evaluated for the effect of saliva upon the antiplaque activity at 0% of saliva and at 0.005 percentage of compound; + = Slight staining; type: functional, organism-based; in short: as §2
Streptococcus mutans [17] = assay: Compound is evaluated for the inhibition of plaque-forming enzyme of Streptococcus mutans OMZ-61; type: functional
In short: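 S. mutans OMZ-61 was grown anaerobically at 37 °C for 24 h in glucose medium. The cell-free filtrate, adjusted to pH 5.5, served as the dextran/levan sucrase source. Reactions contained 3 μmol 14C-sucrose in citrate phosphate buffer pH 5.5 with 4% EtOH and ran 2 h at 37 °C. MeOH-insoluble polysaccharide was counted by scintillation. Compounds were tested at 50, 160 and 500 μg base/mL, with lower levels if needed, and I50 was read graphically.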

Streptococcus mutans [18] = assay: Compound is evaluated for the effect of saliva upon the antiplaque activity at 0% of saliva and at 0.1 percentage of compound; - = No plaque accumulation; type: functional, organism-based; in short: as §2
Streptococcus mutans [19] = assay: Compound is evaluated for the effect of saliva upon the staining potential at 0% of saliva and at 0.001 percentage of compound; - = No staining; type: functional, organism-based; in short: as §2
Streptococcus mutans [20] = assay: (§3) Compound is evaluated for the effect of saliva upon the antiplaque activity at 50% of saliva and at 0.01 percentage of compound; - = No staining; type: functional, organism-based; in short: as §2
Streptococcus mutans [21] = assay: Compound is evaluated for the effect of saliva upon the antiplaque activity at 5% of saliva and at 0.005 percentage of compound; + = Slight plaque accumulation; type: functional, organism-based; in short: as §2
Streptococcus mutans [22] = assay: (§4) Compound is evaluated for the effect of saliva upon the antiplaque activity at 0% of saliva and at 0.01 percentage of compound; - = No plaque accumulation; type: functional, organism-based; in short: as §2
Pseudomonas aeruginosa [23] = assay: Minimum antimicrobial inhibitory concentration against Pseudomonas aeruginosa MGH-2; type: functional; in short: as §1
Streptococcus mutans [24] = assay: Compound is evaluated for the effect of saliva upon the antiplaque activity at 50% of saliva and at 0.025 percentage of compound; - = No staining; type: functional, organism-based
In short: (§5)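 Hydroxylapatite plate antiplaque assay against S. mutans run for 48 h, with two 1-min exposures to aqueous compound per 24 h. Growth medium contained 0, 5 or 50% pooled human saliva (paraffin-stimulated, centrifuged, filtered, membrane-sterilized). Plaque was stained with FD&C Red No. 3 and graded none, slight or moderate. Staining potential was scored on plates run without inoculum and graded none or slight.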

Streptococcus mutans [25] = assay: Compound is evaluated for the effect of saliva upon the staining potential at 0% of saliva and at 0.01 percentage of compound; + = Slight staining; type: functional, organism-based; in short: as §5
Escherichia coli [26] = assay: Antimicrobial minimum inhibitory concentration against Escherichia coli AB1932-1; type: functional; in short: as §1
Streptococcus mutans [27] = assay: Compound is evaluated for the effect of saliva upon the antiplaque activity at 0% of saliva and at 0.025 percentage of compound; - = No plaque accumulation; type: functional, organism-based; in short: as §5
Streptococcus mutans [28] = assay: Compound is evaluated for the effect of saliva upon the antiplaque activity at 0% of saliva and at 0.05 percentage of compound; + = Slight staining; type: functional, organism-based; in short: as §5
Streptococcus mutans [29] = assay: Compound is evaluated for the effect of saliva upon the antiplaque activity at 50% of saliva and at 0.025 percentage of compound; - = No plaque accumulation; type: functional, organism-based; in short: as §5
Escherichia coli [30] = assay: Antimicrobial minimum inhibitory concentration against Escherichia coli 100/B22; type: functional; in short: as §1
Streptococcus mutans [31] = assay: Compound is evaluated for the effect of saliva upon the antiplaque activity at 50% of saliva and at 0.05 percentage of compound; - = No staining; type: functional, organism-based; in short: as §5
Streptococcus mutans [32] = assay: as §3; type: functional, organism-based; in short: as §5; remark: listed apart in the source
Proteus mirabilis [33] = assay: Minimum antimicrobial inhibitory concentration against Proteus mirabilis MGH-1; type: functional; in short: as §1
Staphylococcus aureus [34] = assay: Minimum antimicrobial inhibitory concentration against Staphylococcus aureus; type: functional; in short: as §1
Streptococcus mutans [35] = assay: Compound is evaluated for the effect of saliva upon the antiplaque activity at 50% of saliva and at 0.05 percentage of compound; - = No plaque accumulation; type: functional, organism-based; in short: as §5
Streptococcus mutans [36] = assay: Compound is evaluated for the effect of saliva upon the antiplaque activity at 0% of saliva and at 0.025 percentage of compound; + = Slight staining; type: functional, organism-based; in short: as §5
Streptococcus mutans [37] = assay: Compound is evaluated for the growth inhibition of Streptococcus mutans OMZ-61; type: functional
Streptococcus mutans [38] = assay: Compound is evaluated for the effect of saliva upon the antiplaque activity at 0% of saliva and at 0.05 percentage of compound; - = No plaque accumulation; type: functional, organism-based; in short: as §5
Streptococcus mutans [39] = assay: Compound is evaluated for the effect of saliva upon the antiplaque activity at 50% of saliva and at 0.01 percentage of compound; type: functional, organism-based; in short: as §5
Streptococcus mutans [40] = assay: Minimum plaque inhibitory concentration using a standard test organism, Streptococcus mutans OMZ-61; type: functional, organism-based
In short: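 Ceramic hydroxylapatite plates were soaked twice for 1 min each in compound at […] (aqueous), air-dried and rinsed, then hung in sucrose beef-extract medium (pH 7.0) inoculated with late-log S. mutans OMZ-61. Incubation was anaerobic at 37 °C for 24 h, and treatment plus reinoculation were repeated for a second 24 h. Plaque was stained with 1% FD&C Red No. 3 and scored visually. The value is the lowest concentration giving no plaque while medium growth matched control.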

Streptococcus mutans [41] = assay: as §4; type: functional, organism-based; in short: as §5; remark: listed apart in the source

## Br.Br.N=c1ccn(CCCCCCn2ccc(=N)cc2)cc1
Pseudomonas aeruginosa [1]
  MIC: > 500 µg/mL
Streptococcus mutans [2]
  Min plague Inhibitory: >1%
Klebsiella pneumoniae
  MIC: > 500 µg/mL
Proteus mirabilis [3]
  MIC: > 500 µg/mL
Staphylococcus aureus [4]
  MIC: 250 µg/mL
Escherichia coli [5]
  MIC: 500 µg/mL

## Br.Br.N=c1ccn(CCCCn2ccc(=N)cc2)cc1
Pseudomonas aeruginosa [1]
  MIC: > 500 µg/mL
Streptococcus mutans [2]
  Min plague Inhibitory: >1%
Klebsiella pneumoniae
  MIC: > 500 µg/mL
Proteus mirabilis [3]
  MIC: > 500 µg/mL
Staphylococcus aureus [4]
  MIC: 125 µg/mL
Escherichia coli [5]
  MIC: 500 µg/mL

## CCCCCCCCCCCCCCCC[n+]1ccccc1.[Cl-]
Streptococcus mutans [6]
  Staining potential: No staining
Streptococcus mutans [7]
  Staining potential: No staining
Streptococcus mutans [8]
  Staining potential: No staining
Streptococcus mutans [9]
  Plaque accum: No plaque accumulation
Streptococcus mutans [10]
  Staining potential: No staining
Streptococcus mutans [11]
  Plaque accum: No plaque accumulation
Streptococcus mutans [12]
  Plaque accum: No plaque accumulation
Streptococcus mutans [13]
  Plaque accum: No plaque accumulation
Streptococcus mutans [14]
  Plaque accum: No plaque accumulation
Streptococcus mutans [15]
  Staining potential: No staining
Streptococcus mutans [16]
  Staining potential: No staining
Streptococcus mutans [17]
  I50: 95 (ug of base) ml-1
Streptococcus mutans [18]
  Plaque accum: No plaque accumulation
Streptococcus mutans [19]
  Staining potential: No staining
Streptococcus mutans [20]
  Staining potential: No staining
Streptococcus mutans [21]
  Plaque accum: No plaque accumulation
Streptococcus mutans [22]
  Plaque accum: No plaque accumulation

## CCCCC(CC)CNC(=N)NC(=N)NCCCCCCNC(=N)NC(=N)NCC(CC)CCCC.Cl.Cl (stereo unspecified) [ALEXIDINE DIHYDROCHLORIDE]
Pseudomonas aeruginosa [23]
  MIC: 15.6 µg/mL
Streptococcus mutans [24]
  Staining potential: No staining
Streptococcus mutans [25]
  Staining potential: No staining
Escherichia coli [26]
  MIC: 1 µg/mL
Streptococcus mutans [27]
  Plaque accum: No plaque accumulation
Streptococcus mutans [28]
  Staining potential: No staining
Streptococcus mutans [29]
  Plaque accum: No plaque accumulation
Escherichia coli [30]
  MIC: 1 µg/mL
Streptococcus mutans [31]
  Staining potential: No staining
Streptococcus mutans [32]
  Staining potential: No staining
Klebsiella pneumoniae
  MIC: 3.9 µg/mL
Proteus mirabilis [33]
  MIC: 31.3 µg/mL
Staphylococcus aureus [34]
  MIC: 0.5 µg/mL
Streptococcus mutans [17]
  I50: 156 (ug of base) ml-1
Streptococcus mutans [35]
  Plaque accum: No plaque accumulation
Streptococcus mutans [36]
  Staining potential: No staining
Streptococcus mutans [37]
  MIC: 0.5 (ug of base) ml-1
Streptococcus mutans [38]
  Plaque accum: No plaque accumulation
Streptococcus mutans [39]
  Plaque accum: No plaque accumulation
Streptococcus mutans [40]
  Concentration: 0.005%
Streptococcus mutans [41]
  Plaque accum: No plaque accumulation
Escherichia coli [5]
  MIC: 2 µg/mL
